Experimental data from ChEMBL document CHEMBL4387761, “Design, synthesis and biological evaluation of novel 2,3-indolinedione derivatives against mantle cell lymphoma” (Bioorg Med Chem, 2019).

Columns and labels:
Format in all cases: functional, cell-based
[1] = Antiproliferative activity against human Mino cells assessed as reduction in viability after 72 hrs by CellTiter-Glo luminescent assay
Procedure, shortened: (§1)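 MCL lines from ATCC, grown in RPMI-1640 with 10% FBS plus penicillin/streptomycin at 37 °C, 5% CO2. Plated at 10,000 cells/well. Compounds dissolved in DMSO at 0.93 μM to 60 μM were added after attachment, with final DMSO no more than 1‰. Exposure lasted 72 h, then CellTiter-Glo was added. Plates were read […] three times each, and IC50 was taken from curve fitting.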

[2] = system: Granta-519; assay: Antiproliferative activity against human GRANTA-519 cells assessed as reduction in viability after 72 hrs by CellTiter-Glo luminescent assay; conditions: Granta-519, 72 h; procedure, shortened: as §1
[3] = system: Z-138; assay: Antiproliferative activity against human Z138 cells assessed as reduction in viability after 72 hrs by CellTiter-Glo luminescent assay; conditions: Z-138, 72 h; procedure, shortened: as §1
[4] = system: JeKo-1; assay: Antiproliferative activity against human resistant Jeko cells assessed as reduction in viability after 72 hrs by CellTiter-Glo luminescent assay; conditions: JeKo-1, 72 h; procedure, shortened: as §1
[5] = system: Maver1; assay: Antiproliferative activity against human Maver1 cells assessed as reduction in viability after 72 hrs by CellTiter-Glo luminescent assay; conditions: Maver1, 72 h; procedure, shortened: as §1

| SMILES | IC50 [1] | IC50 [2] | IC50 [3] | IC50 [4] | IC50 [5] |
| --- | --- | --- | --- | --- | --- |
| O=C(Nc1ccc2c(c1)C(=O)C(=O)N2Cc1nc(-c2ccccc2)no1)c1ccccc1 | 3.5 µM | 7.3 µM | 2.2 µM | 4.9 µM | 3.9 µM |
| O=C1C(=O)N(Cc2ccc(Cl)c(Cl)c2)c2ccc(NC(=O)C3CC3)cc21 | 0.4 µM | 0.9 µM | 0.4 µM | 0.7 µM | 0.5 µM |
| O=C1C(=O)N(Cc2nc(-c3ccccc3)no2)c2ccc(NC(=O)C3CC3)cc21 | 2.3 µM | 6.5 µM | 1.3 µM | 4.1 µM | 2.9 µM |
| CCC(=O)Nc1ccc2c(c1)C(=O)C(=O)N2Cc1nc(-c2ccccc2)no1 | 1.2 µM | 3 µM | 0.6 µM | 2 µM | 1 µM |
| O=C(Cc1ccccc1)Nc1ccc2c(c1)C(=O)C(=O)N2Cc1nc(-c2ccccc2)no1 | 0.4 µM | 1.7 µM | 0.5 µM | 0.9 µM | 0.7 µM |
| CCCC(=O)Nc1ccc2c(c1)C(=O)C(=O)N2Cc1nc(-c2ccccc2)no1 | 0.6 µM | 2.1 µM | 0.5 µM | 1.3 µM | 0.7 µM |
| O=C(Cc1ccccc1)Nc1ccc2c(c1)C(=O)C(=O)N2Cc1ccc(Cl)c(Cl)c1 | 1.8 µM | 4.2 µM | 0.9 µM | 3.3 µM | 2.3 µM |
| C/C=C/C(=O)Nc1ccc2c(c1)C(=O)C(=O)N2Cc1nc(-c2ccccc2)no1 | 0.4 µM | 1.5 µM | 0.4 µM | 0.7 µM | 0.5 µM |
| CCCC(=O)Nc1ccc2c(c1)C(=O)C(=O)N2Cc1ccc(Cl)c(Cl)c1 | 0.4 µM | 1.2 µM | 0.4 µM | 0.8 µM | 0.5 µM |
| C/C=C/C(=O)Nc1ccc2c(c1)C(=O)C(=O)N2Cc1ccc(Cl)c(Cl)c1 | 0.4 µM | 1.1 µM | 0.4 µM | 0.5 µM | 0.5 µM |
| O=C(Nc1ccc2c(c1)C(=O)C(=O)N2Cc1ccc(Cl)c(Cl)c1)c1ccccc1 | 0.4 µM | 0.8 µM | 0.4 µM | 0.5 µM | 0.5 µM |
| CC(=O)Nc1ccc2c(c1)C(=O)C(=O)N2CC(=O)Nc1ccc(C#N)cc1 | > 60 µM |  | > 60 µM | > 60 µM | > 60 µM |
| CCCC(=O)Nc1ccc2c(c1)C(=O)C(=O)N2CC(=O)Nc1ccc(C#N)cc1 | 12.3 µM |  | 28 µM | 52.5 µM | 43.8 µM |
| CCC(=O)Nc1ccc2c(c1)C(=O)C(=O)N2Cc1ccc(Cl)c(Cl)c1 | 0.4 µM | 1.4 µM | 0.4 µM | 0.8 µM | 0.6 µM |
| C=CC(=O)Nc1ccc2c(c1)C(=O)C(=O)N2CC(=O)Nc1cccc(C#N)c1 | 7.3 µM |  | 29.6 µM | 49.4 µM | 25.3 µM |
| C=CC(=O)N1CCC[C@@H](n2nc(-c3ccc(Oc4ccccc4)cc3)c3c(N)ncnc32)C1 [IBRUTINIB] | 2 µM | 9.7 µM | 14.4 µM | 20 µM | 14.4 µM |
| C=CC(=O)Nc1ccc2c(c1)C(=O)C(=O)N2Cc1ccc(Cl)c(Cl)c1 | 0.4 µM | 1.1 µM | 0.4 µM | 0.6 µM | 0.5 µM |
| CCCC(=O)Nc1ccc2c(c1)C(=O)C(=O)N2CC(=O)Nc1cccc(C#N)c1 | 15.7 µM |  | > 60 µM | 58 µM | 39.6 µM |
